Activity calls are given as the source filed them. The calls are words filed in the database; no cut-off is given here.
Columns and labels:
[1] = molecular target: T1, Enoyl-[acyl-carrier-protein] reductase [NADH] (Mycobacterium tuberculosis, UniProt P9WGR1); test: Inhibition of Mycobacterium tuberculosis InhA-catalysed chemical reaction in presence of NADH measured for 1 min by UV/Visible spectrophotometry
T1 sequence (P9WGR1 whole entry): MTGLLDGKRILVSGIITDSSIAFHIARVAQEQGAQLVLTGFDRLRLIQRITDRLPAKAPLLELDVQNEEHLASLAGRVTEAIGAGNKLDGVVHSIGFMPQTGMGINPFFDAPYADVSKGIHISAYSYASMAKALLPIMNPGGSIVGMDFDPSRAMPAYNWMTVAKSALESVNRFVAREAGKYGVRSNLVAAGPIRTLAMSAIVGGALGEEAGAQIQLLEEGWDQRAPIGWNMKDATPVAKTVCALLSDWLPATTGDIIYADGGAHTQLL
Summary of the method: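 Recombinant MtInhA reaction at 25 °C in 100 mM Pipes pH 7.0, started by adding 2.2 μM enzyme and followed for 1 min. Substrate is DD-CoA, made from 2-trans-dodecenoic acid and CoA.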

[2] = molecular target: T1, Enoyl-[acyl-carrier-protein] reductase [NADH]; test: Noncompetitive inhibition of Mycobacterium tuberculosis InhA using DD-CoA as substrate assessed as inhibition constant for enzyme-inhibitor binary complex in presence of varying concentrations of NADH by double reciprocal plot analysis
[3] = Selectivity index, ratio of CC50 for human HepG2 cells by MTT assay to MIC for pan-sensitive Mycobacterium tuberculosis H37Rv ATCC 27294; format: toxicity; conditions: read-out: Selectivity Index
[4] = Cytotoxicity against human HepG2 cells assessed as reduction in cell viability incubated for 72 hrs by neutral red uptake assay; format: toxicity, cell-based
Summary of the method: (§1)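 Cells grown in DMEM with 10% FBS. HepG2 seeded at 4 × 10³ and Vero at 2 × 10³ cells/well, 24 h before dosing. Compounds at 1, 5 and 20 μM in 1% DMSO for 72 h at 37 °C, 5% CO2. MTT readout: 5 mg/mL reagent for 4 h, absorbance at 595 nm. Neutral red readout: 25 μg/mL dye for 3 h, then acid-ethanol desorb. Viability is expressed relative to 1% DMSO controls.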

[5] = Cytotoxicity against African green monkey Vero cells assessed as reduction in cell viability incubated for 72 hrs by neutral red uptake assay; format: toxicity, cell-based; conditions: chlorocebus sabaeus; summary of the method: as §1
[6] = Metabolic stability in rat liver microsomes assessed as half life at 2 uM measured upto 30 mins by HPLC/MS/MS analysis; format: ADME, Microsome
Summary of the method: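 Compounds at 2 μM incubated at 37 °C with 1 mg/mL rat liver microsomes containing NADPH. Parent compound consumption followed over time.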

[7] = molecular target: T1, Enoyl-[acyl-carrier-protein] reductase [NADH]; test: Binding affinity to Mycobacterium tuberculosis InhA assessed as dissociation constant at 250 uM at 25 degreeC in presence of NADH by fluorescence spectroscopy
Summary of the method: (§2)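 Titration of pre-formed MtInhA:NADH complex (2 mL of 3 μM enzyme with 20 μM NADH), adding microliter aliquots of 250 μM ligand stock with dilution kept ≤1%. Intrinsic fluorescence read at 295 nm excitation, 310–500 nm emission. Temperatures 15, 20, 25 and 30 °C. KD is fitted to a hyperbolic isotherm. ΔH°, ΔS° and ΔG° come from van't Hoff analysis of KD across temperatures.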

[8] = Cytotoxicity against African green monkey Vero cells assessed as reduction in cell viability incubated for 72 hrs by MTT assay; format: toxicity, cell-based; conditions: chlorocebus sabaeus; summary of the method: as §1
Escherichia coli = test: Antibacterial activity against Escherichia coli ATCC 25922 assessed as inhibition of bacterial growth at 20 uM by broth microdilution method; format: functional, organism-based
Summary of the method: (§3)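 Broth microdilution in triplicate against a small bacterial panel, with compounds tested at 20 μM for growth inhibition.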

Klebsiella pneumoniae = test: Antibacterial activity against multidrug-resistant Klebsiella pneumoniae clinical isolates assessed as inhibition of bacterial growth at 20 uM by broth microdilution method; format: functional, organism-based; summary of the method: as §3
[9] = test system: Mycobacterium tuberculosis; test: Potency index, ratio of isoniazid MIC to test compound MIC for antibacterial activity against pan-sensitive Mycobacterium tuberculosis H37Rv ATCC 27294 measured after 7 days by resazurin dye based assay; format: functional; conditions: time 7 day
[10] = Permeability of compound at 10 uM measured after 5 hrs by PAMPA assay; format: ADME; conditions: read-out: permeability
Summary of the method: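 PAMPA: compounds at 10 μM in 2% DMSO added to a pH 7.4 donor phase, 5 h at room temperature. Receptor-side concentration (pH 7.4) measured to derive permeation rate. Alprenolol is the analytical control.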

[11] = Genotoxicity in human HepG2 cells assessed as induction of DNA damage at 1 to 5 uM incubated for 24 hrs by alkaline comet assay; format: toxicity, cell-based; conditions: hepg2, 24 h, dose 1-5 µM
Summary of the method: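 Alkaline comet assay in HepG2 cells seeded at 8 × 10⁴ cells/well. Exposure to 1 or 5 μM for 24 h. Lysis 48 h, alkali unwinding (300 mM NaOH, pH >13) 20 min at 4 °C, electrophoresis 20 min at 25 V, silver staining.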

[12] = Toxicity in CF-1 mouse assessed as reduction in body weight at 150 uM/kg, po administered daily for 14 days; format: organism-based; conditions: in vivo, 336 h, time 14 day
Summary of the method: (§4)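 Mice were infected with M. tuberculosis H37Rv. From 7 days after infection, test and reference drugs were given daily by oral gavage for 14 days, with a vehicle-only group. Body weight was followed over the course of the experiment.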

[13] = molecular target: T1, Enoyl-[acyl-carrier-protein] reductase [NADH]; test: Binding affinity to Mycobacterium tuberculosis InhA assessed as dissociation constant at 250 uM at 30 degreeC in presence of NADH by fluorescence spectroscopy; summary of the method: as §2
[14] = Toxicity in mouse assessed as effect on spleen weight at 300 mg/kg administered as single dose and measured for 14 days; format: organism-based; conditions: in vivo, 336 h, time 14 day
Summary of the method: (§5)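 Acute oral toxicity study. At day 14 the animals were euthanized, and kidneys, liver and spleen were weighed and inspected macroscopically.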

[15] = Toxicity in mouse assessed as effect on lung weight at 300 mg/kg administered as single dose and measured for 14 days; format: organism-based; conditions: in vivo, 336 h, time 14 day
[16] = test system: Mycobacterium tuberculosis; test: Antibacterial activity against Mycobacterium tuberculosis H37Rv ATCC 27294 infected in CF-1 mouse assessed as reversal of bacterial growth in spleen at 300 to 450 uM/kg, po administered daily for 14 days starting from 7 days post infection; format: functional, organism-based; conditions: dose 300-450 µM/Kg, time 14.0 day
Summary of the method: (§6)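 Mice treated by gavage from 7 days post-infection for 14 days, daily, at 300 or 450 μM/kg. Lungs and spleen homogenized in saline and plated for CFU. Comparisons are against vehicle and early-control groups.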

[17] = Toxicity in CF-1 mouse assessed as reduction in body weight at 300 to 450 uM/kg, po administered daily for 14 days; format: organism-based; conditions: in vivo, 336 h, dose 300-450 µM/Kg, time 14 day; summary of the method: as §4
[18] = test system: Mycobacterium tuberculosis; test: Bacteriostatic activity in Mycobacterium tuberculosis H37Rv ATCC 27294 infected in CF-1 mouse assessed as reduction in bacterial growth in lungs at 300 to 450 uM/kg, po administered daily for 14 days starting from 7 days post infection; format: functional, organism-based; conditions: dose 300-450 µM/Kg, time 14.0 day; summary of the method: as §6
[19] = Toxicity in mouse at 300 mg/kg administered as single dose and measured for 14 days; format: organism-based; conditions: in vivo, 336 h, time 14 day; summary of the method: as §5
[20] = Toxicity in mouse assessed as animal death at 300 mg/kg administered as single dose and measured for 14 days; format: organism-based; conditions: in vivo, 336 h, time 14 day; summary of the method: as §5
[21] = Toxicity in CF-1 mouse assessed as reduction in body weight at 300 uM/kg, po administered daily for 14 days; format: organism-based; conditions: in vivo, 336 h, time 14 day; summary of the method: as §4
[22] = molecular target: T1, Enoyl-[acyl-carrier-protein] reductase [NADH]; test: Binding affinity to Mycobacterium tuberculosis InhA assessed as dissociation constant at 250 uM at 15 degreeC in presence of NADH by fluorescence spectroscopy; summary of the method: as §2

| Structure (SMILES) | IC50 [1] | Ki [2] | selectivity ratio [3] | CC50 at 72 h [4] | CC50 at 72 h [5] | half-life at 2 µM [6] | Kd [7] | CC50 at 72 h [8] | Activity (Escherichia coli) | Activity (Klebsiella pneumoniae) | Ratio [9] | Papp at 5 h, 10 µM [10] | Activity [11] | further results |
| --- | --- | --- | --- | --- | --- | --- | --- | --- | --- | --- | --- | --- | --- | --- |
| Cc1cc(Nc2ccc(N3CCCCC3)cc2)c2cc(Cl)ccc2n1 | 1100 nM | 430 nM | > 22.2 | 16400 nM | 11700 nM | 5.9 min | 900 nM | 19200 nM | inactive | inactive | ~2.6 | 11.5 ×10⁻⁶ cm/s | Non-Toxic |  |
| Cc1cc(Nc2ccc(N3CCCCC3)cc2)c2cc(Br)ccc2n1 | 230 nM | 140 nM | > 50 | 18300 nM | 12200 nM | 22 min | 810 nM | > 20000 nM | inactive | inactive | ~5.8 | 3.16 ×10⁻⁶ cm/s | Non-Toxic | Activity [12]: Non-Toxic; Kd [13]: 1340 nM; Activity [14]: Non-Toxic; Activity [15]: Non-Toxic; Activity [16]: inactive; Activity [17]: Non-Toxic; Activity [18]: Active; Activity [19]: Non-Toxic; Activity [20]: Non-Toxic; Activity [21]: Non-Toxic; Kd [22]: 280 nM |

— ChEMBL document CHEMBL5385869, “Novel 4-aminoquinolines: Synthesis, inhibition of the Mycobacterium tuberculosis enoyl-acyl carrier protein reductase, antitubercular activity, SAR, and preclinical evaluation” (Eur J Med Chem, 2023)
